Measurements taken from ChEMBL document CHEMBL1799964, “Synthesis of novel vitamin K2 analogues with modification at the ω-terminal position and their biological evaluation as potent steroid and xenobiotic receptor (SXR) agonists” (J Med Chem, 2011).
Each block holds one compound with its values, some of them ahead of it.

Assays:
[1] = biological target: T1, Nuclear receptor subfamily 1 group I member 2 (Homo sapiens, UniProt O75469); assay: Agonist activity at human SXR transfected in human HepG2 cells coexpressing GAL4 assessed as activation of receptor-mediated CYP3A4 gene transcription at 1 X 10^-6 M after 48 hrs by luciferase reporter gene assay; conditions: hepg2, 48 h, 1 µM
T1 sequence (O75469 whole entry): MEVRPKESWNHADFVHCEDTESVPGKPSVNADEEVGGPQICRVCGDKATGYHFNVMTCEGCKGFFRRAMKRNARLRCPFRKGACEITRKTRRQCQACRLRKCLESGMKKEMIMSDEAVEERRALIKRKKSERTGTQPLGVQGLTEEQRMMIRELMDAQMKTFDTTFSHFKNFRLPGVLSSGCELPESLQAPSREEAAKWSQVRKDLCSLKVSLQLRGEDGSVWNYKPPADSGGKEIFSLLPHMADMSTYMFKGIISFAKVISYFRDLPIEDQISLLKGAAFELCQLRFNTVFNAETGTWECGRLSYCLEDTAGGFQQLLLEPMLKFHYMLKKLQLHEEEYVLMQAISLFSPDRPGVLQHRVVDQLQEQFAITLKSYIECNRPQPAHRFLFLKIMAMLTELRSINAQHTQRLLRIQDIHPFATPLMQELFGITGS

[2] = biological target: T1, Nuclear receptor subfamily 1 group I member 2; assay: Binding affinity to human SXR transfected in human HepG2 cells coexpressing GAL4 assessed as transcriptional activation at 5 X 10^-6 M after 48 hrs by luciferase reporter gene assay; format: cell-based; conditions: hepg2, 48 h, 5 µM
Procedure, shortened: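 HepG2 cells (2 x 10⁵/well) transfected by Lipofectamine with pM-SXR (0.1 μg), pGVP2-GAL2 luciferase reporter (1.0 μg) and pRL-CMV (0.05 μg). Mean ± SD of three independent experiments; Student's t test.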

Homo sapiens = assay: Drug level in osteoporotic patient at 45 […] administered daily; format: ADME, organism-based; conditions: in vivo, read-out: Drug uptake

Activity [1]: Active | Activity [2]: Not Active
SMILES: CC1=C(C/C=C(\C)CC/C=C(\C)CC/C=C(\C)CO)C(=O)c2ccccc2C1=O

Activity [2]: Active
SMILES: CC(C)=CCC/C(C)=C/CC1=C(C)C(=O)c2ccccc2C1=O [MENAQUINONE-2]

Activity [1]: Active | Activity [2]: Active
SMILES: CC(C)=CCC1=C(C)C(=O)c2ccccc2C1=O

Second part, the compound before the results:

SMILES: CC1=C(C/C=C(\C)CC/C=C(\C)CC/C=C(\C)CC/C=C(\C)CO)C(=O)c2ccccc2C1=O
Activity [1]: Active | Activity [2]: Not Active

SMILES: CC(C)=CCC/C(C)=C/CC/C(C)=C/CC1=C(C)C(=O)c2ccccc2C1=O
Activity [1]: Active | Activity [2]: Active

SMILES: CC1=C(C/C=C(\C)CC/C=C(\C)Cc2ccccc2)C(=O)c2ccccc2C1=O
Activity [1]: Active | Activity [2]: Active

SMILES: CC1=C(C/C=C(\C)CC/C=C(\C)CO)C(=O)c2ccccc2C1=O
Activity [1]: Active | Activity [2]: Not Active

SMILES: CC(C)=CCC/C(C)=C/CC/C(C)=C/CC/C(C)=C/CC1=C(C)C(=O)c2ccccc2C1=O [MENATETRENONE]
concentration (Homo sapiens): 1000 nM | Activity [1]: Active | Activity [2]: Active

SMILES: CO[C@H]1/C=C/O[C@@]2(C)Oc3c(C)c(O)c4c(O)c(c(/C=N/N5CCN(C)CC5)c(O)c4c3C2=O)NC(=O)/C(C)=C\C=C\[C@H](C)[C@H](O)[C@@H](C)[C@@H](O)[C@@H](C)[C@H](OC(C)=O)[C@@H]1C [RIFAMPIN]
Activity [2]: Active

SMILES: CC1=C(C/C=C(\C)CC/C=C(\C)CC/C=C(\C)Cc2ccccc2)C(=O)c2ccccc2C1=O
Activity [1]: Active | Activity [2]: Active
